The source of these data is ChEMBL document CHEMBL1122426, “Radioiodine-labeled N,N-dimethyl-N'-(2-hydroxy-3-alkyl-5-iodobenzyl)-1,3-propanediamines for brain perfusion imaging” (J Med Chem, 1983).

Series [1] is described as follows: Biodistribution of [123I]- compound in a monkey brain. 1 hr after intravenous injection. the value expressed in %dose/organ. The settings on record: simiiformes, in vivo. The class given is ADME, organism-based.
A short description of series [2]: Biodistribution of [125I]- compound in a monkey spleen. 1 hr after intravenous injection. the value expressed in %dose/gram. The settings on record: simiiformes, in vivo.
For series [3], the species on record is Rattus norvegicus. Put plainly: Effect of specific activity of compound on biodistribution in rats liver 1 hr after injection at the dose of 0.25 mg value expressed in average % dose per organ; value may range from 8.01 to 9.52. The settings on record: in vivo. The class given is ADME, organism-based. The essentials:
(§1)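 Rats received an intravenous injection of the I-125 labeled diamine with added unlabeled carrier (6.25, 2.5, 0.25 or 0.025 mg per dose). At 1 h, organs were counted. Percent dose per organ came from comparing tissue radioactivity with diluted aliquots of the injected dose. Values are the average and range of 3 rats. Brain/blood ratio was taken from % dose per gram, calculated using mean organ weights (brain 1.65 g; blood 18 g).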

Series [4] can be described thus: Biodistribution of [125I]- compound in a monkey kidneys. 1 hr after intravenous injection. the value expressed in%dose/organ. The settings on record: simiiformes, in vivo.
Series [5] relates to Rattus norvegicus. The series can be described thus: Biodistribution of I-125 labeled compound in rat thyroid, 2 min after intravenous injection. value expressed in average % dose per organ; value may range from 0.20 to 0.23. The settings on record: in vivo. The class given is ADME, organism-based, Thyroid gland.
Series [6] has as its system Rattus norvegicus. Put plainly: Biodistribution of I-125 labeled compound in rat muscle, 1 hr after intravenous injection. value expressed in average % dose per organ; value may range from 8.99 to 14.4. The settings on record: in vivo. It counts as ADME, organism-based, Muscle tissue.
Series [7] is filed under the species Rattus norvegicus. Put plainly: Effect of specific activity of compound on biodistribution in rats liver after injection at the dose of 0.025 mg value expressed in average % dose per organ; value may range from 6.23 to 7.26. The class given is ADME, organism-based. The settings on record: in vivo. Put shortly: as §1
Series [8] is filed under the species Rattus norvegicus. Put plainly: Effect of specific activity of compound on biodistribution in rats muscle 1 hr after injection at the dose of 2.5 mg value expressed in average % dose per organ; value may range from 12.7 to 18.3. The class given is ADME, organism-based, Muscle tissue. The settings on record: in vivo. Put shortly: as §1
The nature of series [9]: Biodistribution of [125I]- compound in a monkey thyroid. 1 hr after intravenous injection. the value expressed in %dose/organ. The settings on record: simiiformes, in vivo.
The species named for series [10] is Rattus norvegicus. Put plainly: Effect of specific activity of compound on biodistribution in rats liver 1 hr after injection at the dose of 2.5 mg value expressed in average % dose per organ; value may range from 17.1 to 20.7. It counts as ADME, organism-based. The settings on record: in vivo. Put shortly:
as §1

Series [11] concerns Rattus norvegicus. The series can be described thus: Biodistribution of I-125 labeled compound in rat brain to blood ratio, 2 min after intravenous injection, value expressed in % dose per gram ratio. The class given is ADME, organism-based. Put shortly:
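Rats given I-125 diamine iv; tissue activity at 2 min or 1 h compared with diluted injected-dose aliquots. % dose per gram approximated as % dose per organ divided by mean organ weight (brain 1.65 g; blood 18 g). Ratio taken from the per-gram values.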

Structures are written as SMILES.

Turning to `Cc1cc(I)cc(CNCCCN(C)C)c1O`, the values for the Dose per organ in series [1], in [4] and in series [9] were 3.18%, 16.1% and 0.333%, respectively. The Dose/g in [2] worked out at 0.267%. Also, the “Average dose per organ” value in the series listed under Rattus norvegicus [3] turned out to be 8.54%; in the series with Rattus norvegicus [5], 0.22%; in the series on Rattus norvegicus [6], 11.9%; in the series filed under Rattus norvegicus [7], 6.74%; in the series listed under Rattus norvegicus [8] it was 16.2%; in the series listed under Rattus norvegicus [10] it was 18.9%. Besides, the Ratio in the series with Rattus norvegicus [11] came to 7.35%.
